Results on 37 compounds are retold here after ChEMBL document CHEMBL3853331, “Preparation, Antiepileptic Activity, and Cardiovascular Safety of Dihydropyrazoles as Brain-Penetrant T-Type Calcium Channel Blockers” (J Med Chem, 2016).

The target in series [1] is Voltage-dependent L-type calcium channel subunit alpha-1C (Homo sapiens, UniProt Q13936). Kind of series: Inhibition of recombinant […] calcium channel Cav1.2 (unknown origin) expressed in HEK293 cells assessed as inhibition of Kcl-induced calcium influx preincubated for 3 mins prior CaCl2 addition by Fluo-4-AM dye-based FLIPR assay. In kind it is cell-based. The gist of the method:
(§1)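 HEK293 cells stably expressing the channel, seeded overnight and loaded 1 h at 37°C with 3 µM Fluo-4-AM. Compounds given as a 3-fold dilution series from 10 µM to 0.05 nM and incubated 3 min. For T-type channels, dilutions in TEAC buffer and stimulation with 10 mM final CaCl2. For Cav1.2, dilutions in assay buffer and stimulation with 20 mM final KCl. IC50 from area under the fluorescence trace against vehicle; mean of at least two experiments.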

The target of series [2] is Voltage-gated inwardly rectifying potassium channel KCNH2 (Homo sapiens, UniProt Q12809). As to the kind of experiment: Inhibition of human ERG expressed in CHO cells assessed as potassium tail current measured at -40 mV holding potential after 3 mins by QPatch clamp assay. In kind it is cell-based. The gist of the method:
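CHO cells stably expressing hERG, automated QPatch recording. 500-ms depolarization to +20 mV from a holding potential of -80 mV. K+ tail current measured at -40 mV. Effect read 3 min after application.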

For series [3], the target named is Voltage-dependent T-type calcium channel subunit alpha-1H (Homo sapiens, UniProt O95180). As to the kind of experiment: Inhibition of recombinant T-type calcium channel Cav3.2 (unknown origin) expressed in HEK293 cells assessed as inhibition of CaCl2-induced calcium influx preincubated for 3 mins prior CaCl2 addition by Fluo-4-AM dye-based FLIPR assay. In kind it is cell-based. In a few lines: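 HEK293 cells stably expressing Cav3.2, plated overnight at 37°C, loaded 1 h at 37°C with 3 µM Fluo-4-AM in HBSS/Hepes pH 7.4, then washed. Compound in TEAC buffer (100 mM tetraethylammonium chloride, pH 7.2), 3-fold series from 10 µM to 0.05 nM, 3 min before CaCl2 to a final 10 mM. IC50 fitted sigmoidally to the fluorescence AUC against vehicle signal; mean of at least two independent experiments.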
Voltage-dependent T-type calcium channel subunit alpha-1H, sequence (O95180 whole entry): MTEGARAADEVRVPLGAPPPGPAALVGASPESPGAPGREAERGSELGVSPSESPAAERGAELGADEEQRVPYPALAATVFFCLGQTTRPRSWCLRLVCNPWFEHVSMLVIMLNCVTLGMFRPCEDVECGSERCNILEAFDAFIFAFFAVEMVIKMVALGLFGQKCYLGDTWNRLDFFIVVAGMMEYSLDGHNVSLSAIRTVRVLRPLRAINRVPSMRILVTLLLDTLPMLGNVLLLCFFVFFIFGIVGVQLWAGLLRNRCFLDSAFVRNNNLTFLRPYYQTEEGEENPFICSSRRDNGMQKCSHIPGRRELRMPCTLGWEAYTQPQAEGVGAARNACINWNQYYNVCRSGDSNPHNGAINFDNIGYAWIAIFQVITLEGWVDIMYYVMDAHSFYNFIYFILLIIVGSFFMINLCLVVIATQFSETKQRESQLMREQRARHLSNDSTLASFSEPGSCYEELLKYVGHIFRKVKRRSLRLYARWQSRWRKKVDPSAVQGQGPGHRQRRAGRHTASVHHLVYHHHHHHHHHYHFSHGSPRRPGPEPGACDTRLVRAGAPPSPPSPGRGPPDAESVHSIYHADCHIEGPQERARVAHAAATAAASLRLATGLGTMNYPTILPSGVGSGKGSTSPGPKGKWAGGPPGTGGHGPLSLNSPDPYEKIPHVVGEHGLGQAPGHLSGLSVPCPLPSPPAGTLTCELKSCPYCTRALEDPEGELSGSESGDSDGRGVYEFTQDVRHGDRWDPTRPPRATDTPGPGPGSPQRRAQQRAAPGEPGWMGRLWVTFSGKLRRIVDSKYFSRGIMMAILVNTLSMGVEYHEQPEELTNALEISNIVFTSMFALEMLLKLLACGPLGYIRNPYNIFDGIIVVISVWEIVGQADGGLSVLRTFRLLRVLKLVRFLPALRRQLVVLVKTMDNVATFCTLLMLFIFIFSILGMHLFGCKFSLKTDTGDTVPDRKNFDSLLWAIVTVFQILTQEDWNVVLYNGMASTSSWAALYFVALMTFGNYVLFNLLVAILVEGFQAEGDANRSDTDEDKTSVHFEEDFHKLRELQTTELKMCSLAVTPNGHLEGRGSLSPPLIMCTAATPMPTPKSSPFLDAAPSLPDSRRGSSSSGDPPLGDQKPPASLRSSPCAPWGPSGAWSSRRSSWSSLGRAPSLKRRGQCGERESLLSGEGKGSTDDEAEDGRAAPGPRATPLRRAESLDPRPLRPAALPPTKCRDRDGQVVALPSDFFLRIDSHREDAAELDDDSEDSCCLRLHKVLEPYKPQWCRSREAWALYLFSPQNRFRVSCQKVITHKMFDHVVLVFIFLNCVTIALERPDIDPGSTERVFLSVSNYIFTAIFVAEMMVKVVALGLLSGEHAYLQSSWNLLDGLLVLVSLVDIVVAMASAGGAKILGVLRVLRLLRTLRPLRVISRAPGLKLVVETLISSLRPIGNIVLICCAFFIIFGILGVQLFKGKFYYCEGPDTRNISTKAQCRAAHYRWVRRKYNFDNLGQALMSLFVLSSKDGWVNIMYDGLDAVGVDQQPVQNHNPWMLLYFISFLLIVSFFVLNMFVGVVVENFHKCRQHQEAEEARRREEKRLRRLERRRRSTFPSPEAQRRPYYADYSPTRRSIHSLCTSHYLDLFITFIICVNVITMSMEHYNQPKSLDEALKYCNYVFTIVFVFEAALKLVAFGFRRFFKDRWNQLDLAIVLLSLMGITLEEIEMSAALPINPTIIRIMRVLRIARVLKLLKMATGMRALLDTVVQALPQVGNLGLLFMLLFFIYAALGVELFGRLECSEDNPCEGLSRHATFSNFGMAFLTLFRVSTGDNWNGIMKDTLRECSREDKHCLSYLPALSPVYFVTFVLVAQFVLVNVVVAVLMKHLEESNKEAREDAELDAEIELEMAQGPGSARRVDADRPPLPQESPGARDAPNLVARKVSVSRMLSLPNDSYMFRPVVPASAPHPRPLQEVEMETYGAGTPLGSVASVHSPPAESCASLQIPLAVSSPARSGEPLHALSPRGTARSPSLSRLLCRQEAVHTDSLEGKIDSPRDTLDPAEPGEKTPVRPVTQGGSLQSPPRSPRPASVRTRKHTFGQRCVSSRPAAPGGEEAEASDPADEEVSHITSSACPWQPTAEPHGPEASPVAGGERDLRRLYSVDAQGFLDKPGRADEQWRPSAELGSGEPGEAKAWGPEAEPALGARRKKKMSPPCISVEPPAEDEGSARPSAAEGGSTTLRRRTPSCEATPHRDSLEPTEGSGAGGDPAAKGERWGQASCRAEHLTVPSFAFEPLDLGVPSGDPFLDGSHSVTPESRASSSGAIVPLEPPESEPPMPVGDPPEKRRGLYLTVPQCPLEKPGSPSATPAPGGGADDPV

A short description of series [4]: Aqueous solubility of the compound at pH 7 by UV-HPLC method. In kind it is physicochemical. In a few lines:
(§2)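 Compound dispensed from a 10 mM DMSO stock and the solvent evaporated. Residue stirred 24 h at room temperature in buffer: citrate (55 mM) pH 4.0 or phosphate (67 mM) pH 7.0. Mixture filtered by centrifugation. Filtrate concentration measured by HPLC-UV against calibration solutions.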

Series [5] can be described thus: Aqueous solubility of the compound at pH 4 by UV-HPLC method. It is filed as physicochemical. The gist of the method:
as §2

For series [6], the target named is Voltage-dependent T-type calcium channel subunit alpha-1I (Homo sapiens, UniProt Q9P0X4). Kind of series: Inhibition of T-type calcium channel Cav3.3 (unknown origin) expressed in HEK293 cells assessed as calcium influx by Fluo-4-AM dye-based FLIPR assay. In kind it is cell-based. In a few lines: as §1
Series [7] has as its target Voltage-dependent T-type calcium channel subunit alpha-1G (Homo sapiens, UniProt O43497). As to the kind of experiment: Inhibition of T-type calcium channel Cav3.1 (unknown origin) expressed in HEK293 cells assessed as calcium influx by Fluo-4-AM dye-based FLIPR assay. It is filed as cell-based. In a few lines: as §1
The test system of series [8] is MDR1. As to the kind of experiment: Apparent permeability across basolateral to apical side in MDCK cells expressing MDR1 (unknown origin) at 1 uM. As to conditions: dog. It is filed as ADME, cell-based, Canis lupus familiaris. The gist of the method: (§3)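 MDR1-transfected MDCK cell monolayers. Compound tested at 1 µM. Apparent permeability measured in both directions, apical to basolateral and basolateral to apical. Efflux ratio taken from the two directional permeabilities.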

In series [9] the test system is MDR1. Kind of series: Apparent permeability across apical to basolateral side in MDCK cells expressing MDR1 (unknown origin) at 1 uM. It is filed as ADME, cell-based, Canis lupus familiaris. The note with it: dog. In a few lines:
as §3

Series [10] deals with MDR1. As to the kind of experiment: Efflux ratio of permeability in MDCK cells expressing MDR1 (unknown origin). In kind it is ADME, cell-based, Canis lupus familiaris. The note with it: dog. In a few lines: as §3

Each structure is given as a SMILES string. pIC50: −log10 of the molar value. In brackets after ≈: the same amount, converted by molar mass.

Voltage-dependent L-type calcium channel subunit alpha-1C, sequence (Q13936 whole entry): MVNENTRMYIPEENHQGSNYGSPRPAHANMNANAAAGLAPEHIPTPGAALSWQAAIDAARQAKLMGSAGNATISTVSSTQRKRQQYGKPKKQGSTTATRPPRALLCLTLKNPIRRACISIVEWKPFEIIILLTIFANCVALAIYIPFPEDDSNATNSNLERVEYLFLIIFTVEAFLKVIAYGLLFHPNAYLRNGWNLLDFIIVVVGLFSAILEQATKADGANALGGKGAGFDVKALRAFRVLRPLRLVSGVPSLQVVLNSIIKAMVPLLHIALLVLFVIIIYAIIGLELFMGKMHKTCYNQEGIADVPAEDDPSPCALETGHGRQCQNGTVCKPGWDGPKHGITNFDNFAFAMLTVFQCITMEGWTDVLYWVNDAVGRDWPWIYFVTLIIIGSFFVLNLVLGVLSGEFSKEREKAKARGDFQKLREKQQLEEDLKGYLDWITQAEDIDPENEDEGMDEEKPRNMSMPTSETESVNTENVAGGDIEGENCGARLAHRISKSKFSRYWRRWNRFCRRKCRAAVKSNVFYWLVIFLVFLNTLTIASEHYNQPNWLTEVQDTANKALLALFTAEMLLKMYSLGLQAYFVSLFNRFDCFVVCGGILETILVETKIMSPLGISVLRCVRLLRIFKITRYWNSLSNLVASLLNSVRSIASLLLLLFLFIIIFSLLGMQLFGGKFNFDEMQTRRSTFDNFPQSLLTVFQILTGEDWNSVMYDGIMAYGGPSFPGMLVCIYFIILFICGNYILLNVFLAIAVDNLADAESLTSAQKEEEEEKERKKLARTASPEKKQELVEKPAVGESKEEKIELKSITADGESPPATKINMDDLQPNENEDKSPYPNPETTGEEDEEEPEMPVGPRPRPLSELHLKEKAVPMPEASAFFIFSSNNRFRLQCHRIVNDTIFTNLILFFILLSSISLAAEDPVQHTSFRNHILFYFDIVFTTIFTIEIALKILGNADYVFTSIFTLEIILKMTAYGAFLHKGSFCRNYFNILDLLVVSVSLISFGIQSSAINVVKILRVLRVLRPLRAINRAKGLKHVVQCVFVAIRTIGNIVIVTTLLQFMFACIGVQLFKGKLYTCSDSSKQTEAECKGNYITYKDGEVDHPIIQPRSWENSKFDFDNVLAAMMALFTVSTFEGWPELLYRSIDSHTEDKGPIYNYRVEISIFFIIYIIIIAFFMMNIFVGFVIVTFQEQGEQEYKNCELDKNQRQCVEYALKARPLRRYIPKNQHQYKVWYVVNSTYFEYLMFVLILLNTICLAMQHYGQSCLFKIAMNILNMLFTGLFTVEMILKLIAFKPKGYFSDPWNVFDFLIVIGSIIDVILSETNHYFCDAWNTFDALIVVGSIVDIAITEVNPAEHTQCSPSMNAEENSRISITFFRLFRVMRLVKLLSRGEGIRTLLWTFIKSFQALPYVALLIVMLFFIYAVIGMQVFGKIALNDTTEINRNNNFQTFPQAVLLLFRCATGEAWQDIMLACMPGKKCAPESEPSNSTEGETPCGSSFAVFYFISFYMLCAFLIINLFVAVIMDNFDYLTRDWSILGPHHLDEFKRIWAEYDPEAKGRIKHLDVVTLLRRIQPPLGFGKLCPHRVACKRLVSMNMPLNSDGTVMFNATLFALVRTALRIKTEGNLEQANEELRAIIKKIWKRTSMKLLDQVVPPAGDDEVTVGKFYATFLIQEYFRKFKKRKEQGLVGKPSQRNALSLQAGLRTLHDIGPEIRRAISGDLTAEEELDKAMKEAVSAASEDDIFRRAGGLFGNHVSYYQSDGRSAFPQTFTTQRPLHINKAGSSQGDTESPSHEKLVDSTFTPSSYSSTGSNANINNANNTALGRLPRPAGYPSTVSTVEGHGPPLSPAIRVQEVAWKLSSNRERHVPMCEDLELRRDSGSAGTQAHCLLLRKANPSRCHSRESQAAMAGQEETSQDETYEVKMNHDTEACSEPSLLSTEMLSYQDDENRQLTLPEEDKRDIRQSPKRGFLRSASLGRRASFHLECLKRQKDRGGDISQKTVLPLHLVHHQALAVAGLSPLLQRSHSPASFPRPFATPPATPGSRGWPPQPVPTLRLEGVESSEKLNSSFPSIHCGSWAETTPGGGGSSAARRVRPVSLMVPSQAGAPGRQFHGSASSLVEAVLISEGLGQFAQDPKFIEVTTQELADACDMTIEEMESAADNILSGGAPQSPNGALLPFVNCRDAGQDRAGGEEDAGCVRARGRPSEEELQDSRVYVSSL

In the case of `O=C(Nc1cccc(F)c1)N1N=C(c2ccc(Br)cc2)CC1c1ccc(F)cc1` (stereo not given), the pIC50 in [1] is under 5.00; in [2], under 5.00; in series [3], 7.34.
For `O=C(Nc1ccc(F)cc1)N1N=C(c2ccccc2)CC1(CCO)c1ccccc1` (stereo not given), the negative-log IC50 (pIC50) was 5.71 in series [1] and 6.92 in series [3].
In the case of `Fc1ccc(NC(=S)N2N=C(c3ccc(Br)cc3)CC2c2ccc(F)cc2)cc1` (stereo not given), the pIC50 is under 5.00 in series [1] and 6.55 in series [3].
As for `O=C(Nc1ccccc1F)N1N=C(c2ccc(Br)cc2)CC1c1ccc(F)cc1` (stereo not given), the solubility in series [4] and in series [5] was under 1 µg/mL throughout. Moreover, the pIC50 in series [1] and in series [3] was under 5.00 in each case.
Turning to `CC(C)(C)NC(=O)CN1CCC(CNC(=O)c2cc(F)cc(Cl)c2)CC1` [ULIXACALTAMIDE], the negative logarithm of the IC50 (pIC50) in series [6] was 7.07; in series [7], 7.43; in series [3] it was 7.14.
Take `COc1ccc(C2(CCO)CC(c3cccnc3)=NN2C(=O)Nc2ccc(Br)cc2)cc1` (stereo not given): the values for the pIC50 in [1] and in series [3] were under 5.00 and 6.85, respectively.
Consider `O=C(Nc1ccc(F)cc1)N1N=C(c2ccc(Br)cc2)CC1c1ccc(F)cc1` (stereo not given), for which the results for the pIC50 in series [1] and in series [3] were under 5.00 and 7.80, respectively. Moreover, the solubility in [5] is under 1 µg/mL.
Take `O=C(Nc1ccccc1)N1N=C(c2ccc(Br)cc2)CC1c1ccc(F)cc1` (stereo not given): the results for the pIC50 in series [1], in series [2] and in series [3] were under 5.00, under 5.00 and 7.17, respectively.
With `COc1ccc(NC(=O)N2N=C(c3ccc(Br)cc3)CC2c2ccc(F)cc2)cc1` (stereo not given), the solubility in series [4] and in series [5] was under 1 µg/mL in each case. Moreover, the pIC50 in series [1] was under 5.00; in series [3] it was 6.35.
For the compound `Cc1ccc(C2(CCN(C)C)CC(c3ccccc3)=NN2C(=O)Nc2ccc(F)cc2)cc1` (stereo not given), the solubility is 30 µg/mL (≈ 67.5 µM) in series [4] and 42 µg/mL (≈ 94.5 µM) in [5]. In addition, the pIC50 in [1] was 5.66; in [3], 6.62.
Regarding `CCc1ccc(NC(=O)N2N=C(c3ccc(Br)cc3)CC2c2ccc(F)cc2)cc1` (stereo not given), the values for the pIC50 in series [1] and in series [3] were under 5.00 and 6.21, respectively.
In the same order, the values of `CC1=NN(C(=O)Nc2ccc(F)cc2)C(c2ccc(F)cc2)C1` (stereo not given) are under 5.00 and 6.05.
As to `Cc1ccc(C2(CCN3CCN(C)CC3)CC(c3ccccc3)=NN2C(=O)Nc2ccc(F)cc2)cc1` (stereo not given), the solubility in series [4] is 158 µg/mL (≈ 316 µM); in [5], 477 µg/mL (≈ 955 µM). The values for the negative logarithm of the IC50 (pIC50) in series [1] and in series [3] were 5.44 and 6.16, respectively.
In the case of `CN(C)CCOc1ccc(C2(CCO)CC(c3ccccc3)=NN2C(=O)Nc2ccc(F)cc2)cc1` (stereo not given), the results for the pIC50 in series [1] and in [3] were under 5.00 and under 5.28, respectively.
Take `O=C(Nc1ccc(F)cc1)N1N=C(c2cc[n+]([O-])cc2)CC1c1ccc(F)cc1` (stereo not given): the pIC50 is under 5.00 in [1] and 6.96 in series [3].
For the compound `CC1CC(c2ccccc2)=NN1C(=O)Nc1ccc(F)cc1` (stereo not given), the negative logarithm of the IC50 (pIC50) in series [1] was 5.41; in series [3], 6.39.
For `CS(=O)(=O)c1ccc(C2CC(c3ccncc3)=NN2C(=O)Nc2ccc(F)cc2)cc1` (stereo not given), the pIC50 in series [1] is under 5.00; in series [3], 6.39.
As for `CC(C)c1ccc(CC(=O)N[C@H](C)c2ccc(OCC(F)(F)F)cn2)cc1` [SUVECALTAMIDE], the pIC50 is 8.82 in series [6], 8.92 in series [7] and 8.09 in [3].
In the case of `CS(=O)(=O)c1ccc(C2CC(c3ccccc3)=NN2C(=O)Nc2ccc(F)cc2)cc1` (stereo not given), the solubility in [4] and in [5] was under 1 µg/mL in each case. In addition, the pIC50 in series [1] was under 5.00; in series [3], 7.40.
Turning to `O=C(Nc1ccc(F)cc1)N1N=C(c2ccccc2)CC1c1ccc(F)cc1` (stereo not given), the solubility in [4] and in series [5] was under 1 µg/mL throughout. Besides, the pIC50 in [1] is under 5.00; in series [3], 7.60.
As to `COCC1(c2ccc(C)cc2)CC(c2ccccc2)=NN1C(=O)Nc1ccc(F)cc1` (stereo not given), the values for the pIC50 in [1] and in series [3] were under 5.00 and 6.46, respectively.
As for `Cc1ccc(C2(CCN3CCOCC3)CC(c3ccccc3)=NN2C(=O)Nc2ccc(F)cc2)cc1` (stereo not given), the solubility in [4] amounted to 1 µg/mL (≈ 2.06 µM); in series [5] it was 371 µg/mL (≈ 762 µM). In addition, the pIC50 in series [1] was 5.23; in series [3], 6.37.
Consider `Cc1ccc(C2(CCO)CC(c3ccncc3)=NN2C(=O)Nc2ccc(F)cc2)cc1` (stereo not given), for which the solubility was 35 µg/mL (≈ 83.6 µM) in series [4] and 193 µg/mL (≈ 461 µM) in [5]. Besides, the pIC50 in series [1] is 5.07; in [3], 6.48.
For `CS(=O)(=O)c1ccc(C2(CCO)CC(c3ccccc3)=NN2C(=O)Nc2ccc(F)cc2)cc1` (stereo not given), the Papp B→A at 1 µM in series [8] was 62 ×10⁻⁶ cm/s. In addition, the Papp A→B at 1 µM in [9] came out at 0.6 ×10⁻⁶ cm/s. The pIC50 in [1] is under 5.00; in [3] it was 6.38. In series [10], the efflux ratio is 104.
Take `COc1ccc([C@]2(CCO)CC(c3cccnc3)=NN2C(=O)Nc2ccc(Br)cc2)cc1`: the pIC50 in [1] was 5.32; in series [3], 7.48.
On to `O=C(NCCc1ccccc1)N1N=C(c2ccc(Br)cc2)CC1c1ccc(F)cc1` (stereo not given), for which the pIC50 in series [1] was 5.73; in series [3], 6.38.
As for `O=C(NC1CCCCC1)N1N=C(c2ccc(Br)cc2)CC1c1ccc(F)cc1` (stereo not given), the pIC50 is 5.87 in series [1] and 6.50 in series [3].
For `O=C(Nc1ccc(F)cc1)N1N=C(c2ccccc2)CC1(CO)c1ccc(F)cc1` (stereo not given), in series [4], the concentration in solution (solubility) came to 2 µg/mL (≈ 4.91 µM). The pIC50 in series [1] was 5.58; in [3] it was 7.15.
On to `O=C(Nc1ccc(F)cc1)N1N=C(c2ccncc2)C[C@@H]1c1ccc(F)cc1`, for which the pIC50 in [1] was 5.11; in [3], 6.49.
The like results for `O=C(Nc1ccccn1)N1N=C(c2ccc(Br)cc2)CC1c1ccc(F)cc1` (stereo not given) were, in that order, 5.66 and 6.41.
In the same order, the values of `O=C(Nc1ccc(F)cc1)N1N=C(c2ccncc2)C[C@H]1c1ccc(F)cc1` are 5.27 and 7.68.
Consider `CC(C)NC(=O)N1N=C(c2ccc(Br)cc2)CC1c1ccc(F)cc1` (stereo not given), for which the values for the pIC50 in series [1] and in series [3] were 5.63 and 6.42, respectively.
As for `O=C(c1ccccc1)N1N=C(c2ccc(Br)cc2)CC1c1ccc(F)cc1` (stereo not given), the negative logarithm of the IC50 (pIC50) is under 5.00 in [1] and 5.27 in series [3].
Consider `COCCOc1ccc(C2(CCO)CC(c3ccccc3)=NN2C(=O)Nc2ccc(F)cc2)cc1` (stereo not given), for which the solubility in series [4] and in series [5] was 8 µg/mL (≈ 16.8 µM) in each case. Moreover, the results for the pIC50 in series [1] and in series [3] were 5.20 and 7.22, respectively.
Consider `COc1ccc([C@@]2(CCO)CC(c3cccnc3)=NN2C(=O)Nc2ccc(Br)cc2)cc1`, for which the pIC50 in series [3] is under 5.00.
In the case of `O=C(Nc1ccncc1)N1N=C(c2ccccc2)CC1c1ccc(F)cc1` (stereo not given), the pIC50 in series [1] was 5.51; in series [3], 6.69.
On to `COc1ccc(C2=NN(C(=O)Nc3ccc(Cl)cc3)[C@](CCO)(c3cccnc3)C2)cc1`, for which the basolateral-to-apical permeability (Papp B→A) at 1 µM in series [8] turned out to be 90 ×10⁻⁶ cm/s. For the same compound, the solubility in [4] is 14 µg/mL (≈ 31 µM); in series [5], 27 µg/mL (≈ 59.9 µM). Moreover, the Papp A→B at 1 µM in series [9] was 5.3 ×10⁻⁶ cm/s. The pIC50 in series [1] is 5.24; in [3] it was 7.26. The efflux ratio in series [10] was 17.
